Assay results pooled from the literature.
Compare with care: the assays were run in different laboratories.
Target: Transient receptor potential cation channel subfamily M member 6 (TRPM6, Homo sapiens, UniProt Q9BX84)

| Structure (SMILES) | test | setting | remaining binding |
| --- | --- | --- | --- |
| O=C(O)[C@H]1[C@H](Cn2nnc3ccccc3c2=O)CC[C@@H]1C(=O)c1ccc(OCCC2CCOCC2)cc1 | cell-free assay, competition with immobilised ligand | 1 µM | 100% |
| C[C@@H]1CCN(c2nccc(-c3cnn4ncccc34)n2)C1 | binding | 1 µM | 91% |
| CNCc1ccccc1-c1csc([C@@H](C)Nc2nc(C)nc3cc(OC)c(OC)cc23)c1 | cell-free assay, competition with immobilised ligand | 1 µM | 91% |
| CCN1CCN(Cc2ccc(C(=O)Nc3ccc(C)c(Oc4ccc5c(c4)CC(=O)N5)c3)cc2C(F)(F)F)CC1 | binding, competition with immobilised ligand | 1 µM | 100% |
| Cc1nc(C2CCN(C(=O)c3ccc(OC(F)(F)F)cc3N)CC2)c2ncc(N3CCN(C)CC3)cc2n1 | cell-free assay, competition with immobilised ligand | 1 µM | 100% |
| N[C@H]1CCN(c2nccc(-c3cnn4ncccc34)n2)C1 | binding | 1 µM | 91% |
| O=C(c1ccc(Nc2ncc(Cl)c(-c3cc4ccccc4s3)n2)cc1)N1CCC(N2CCCC2)CC1 | binding, competition with immobilised ligand | 1 µM | 100% |
| CCCCN(CCCC)C(=O)CN1C[C@H](c2cc(OC)c3c(c2)OCO3)[C@@H](C(=O)O)[C@@H]1CC(C)(C)CCC | cell-free assay, competition with immobilised ligand | 1 µM | 91.6% |
| CC1CCCN1c1nccc(-c2cnn3ncccc23)n1 (stereo not drawn) | binding | 1 µM | 100% |
| C[C@H](c1ccc(F)cc1)N(Cc1cccc(C(=O)O)c1)C(=O)c1cnc2ccccc2c1 | cell-free assay, competition with immobilised ligand | 1 µM | 100% |
| c1cncc(-c2cccc(Nc3nccc(NC4CCCCC4)n3)c2)c1 | binding, competition with immobilised ligand | 10 µM | 97% |
| COc1cnc(Nc2cccc(S(N)(=O)=O)c2)nc1N1CCN(c2ccccc2)CC1 | binding, competition with immobilised ligand | 1 µM | 90% |
| O=C(NS(=O)(=O)c1ccc(NCC2CCOCC2)c([N+](=O)[O-])c1)c1ccc(N2CCN(Cc3ccc(C(F)(F)F)cc3-c3ccc(Cl)cc3)CC2)cc1Oc1cnc2[nH]ccc2c1 | cell-free assay, competition with immobilised ligand | 1 µM | 89% |
| O=C(Nc1c[nH]nc1C(=O)NC1CCNCC1)c1cc(F)cc(F)c1 | binding, competition with immobilised ligand | 1 µM | 88% |
| CN(C)c1nccc(-c2cnc3ncccn23)n1 | binding | 1 µM | 75% |
| O=C(c1ccc(Nc2ncc(Cl)c(-c3ccc(Cl)s3)n2)cc1)N1CCC(N2CCCC2)CC1 | binding, competition with immobilised ligand | 1 µM | 100% |
| Nc1ncc2c(n1)-c1c([nH]c3ccc(C#CC4CC4)cc13)CCCC2 | binding, competition with immobilised ligand | 1 µM | 75% |
| CN(C)c1nccc(-c2cnn3ncccc23)n1 | binding | 1 µM | 100% |
| COc1cnc(Nc2cccc(S(N)(=O)=O)c2)nc1N1CCN(c2ccccc2)C(=O)C1 | binding, competition with immobilised ligand | 1 µM | 93% |
| F[C@@H]1CCN(c2nccc(-c3cnn4ncccc34)n2)C1 | binding | 1 µM | 100% |
| Cc1cnc(Nc2ccc(C(=O)N3CCC(N4CCCC4)CC3)cc2)nc1-c1cc2ccccc2s1 | binding, competition with immobilised ligand | 1 µM | 100% |
